Screens: PubChem, Sanford-Burnham Center for Chemical Genomics
In the library only some 2.5% were active in any assay of this set; here they are far more common.
PMI act satM6P = increases human PMI activity with near-saturating mannose 6-phosphate; P34949; coupled PMI enzyme assay, resazurin fluorescence, 20 min; hits give high values; 1 = untreated enzyme, 0 = substrate-free blank; activation factor at 20 µM; 0.34% of 190,000 active; AID 1216;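 active = activation factor of 2 or more at 20 µM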
Target sequence (P34949 whole entry, looked up): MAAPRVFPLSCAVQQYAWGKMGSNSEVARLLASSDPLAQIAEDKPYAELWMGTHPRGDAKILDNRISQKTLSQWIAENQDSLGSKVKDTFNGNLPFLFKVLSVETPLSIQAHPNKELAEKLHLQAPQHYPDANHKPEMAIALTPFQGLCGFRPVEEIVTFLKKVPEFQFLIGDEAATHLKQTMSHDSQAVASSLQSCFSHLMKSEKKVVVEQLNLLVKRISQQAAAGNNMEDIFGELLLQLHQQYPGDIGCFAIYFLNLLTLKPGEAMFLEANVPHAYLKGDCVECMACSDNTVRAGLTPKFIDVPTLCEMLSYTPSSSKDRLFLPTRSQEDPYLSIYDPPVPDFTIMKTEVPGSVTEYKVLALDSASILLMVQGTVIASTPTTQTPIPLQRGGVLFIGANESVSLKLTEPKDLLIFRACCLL
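Test system – human PMI in coupled enzyme assay · Timing – 20 min incubation at room temperature · Detection – Diaphorase-driven resazurin-to-resorufin fluorescence, excitation 544, emission 590 nm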
FLuc inh counter = Photinus pyralis luciferase inhibition counter-screen. inhibition, % at 10 µM. ATPLite firefly luciferase biochemical luminescence, 10 min. 1.5% of 200,000 active;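 active = inhibition above about 50% when tested at 10 µM, limit read from the data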
FLuc act counter = firefly luciferase counter-screen for stimulation assays. activation factor at 10 µM. ATPlite luciferase biochemical, luminescence, 10 min; 0 = ATP-free wells, 1 = DMSO control. 200,000 tested, under 10 active;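 active = luciferase activation factor, scaled between plate controls, of at least 2 with compound at 10 µM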
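Assay system – cell-free luciferase reagent · Medium – PBS-based ATP solution · Dosing – test compounds dosed from 2 mM stocks in 100% DMSO · Timing – 10 min, room temperature · Technique – light output (luminescence) · Measure – luminescence gain marking luciferase activators · Controls – No-ATP low control, compound-free enzyme-plus-ATP high control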
Diaphorase inh = counter-screen for diaphorase-based assays: diaphorase inhibitors and chemical oxidizers. inhibition, % at 20 µM. 0.69% of 190,000 active. diaphorase resazurin-to-resorufin fluorescence, NADH, 16 min; bacterial (C. kluyveri) enzyme, not human;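 active = primary screen inhibition at 20 µM above a set limit, cut at about 50% in these data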;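 also: plate controls were DMSO with full reaction for no effect and wells lacking NADH for full effect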
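System: Bacterial diaphorase enzyme (C. kluyveri) | Incubation: 16-min room-temperature incubation before reading | Benchmarks: No-NADH positive control and DMSO neutral control | Measured by: Resorufin fluorescence 544/590 nm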
Diaphorase act = activates diaphorase or chemically reduces, flagging diaphorase assay artifacts; Diaphorase/resazurin coupled assay, resorufin fluorescence, 16 min; hits give high values; 1 = vehicle wells, 0 = NADH-free wells; activation factor at 20 µM; 0.005% of 190,000 active; AID 1229;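 active = diaphorase activity raised at least twofold by the compound at 20 µM; inactive = activation factor below 2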
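Test system: Clostridium kluyveri diaphorase, purified enzyme; input: enzyme 0.07 U/mL final; buffer or medium: 50 mM HEPES pH 7.4 with 4.542 mM MgCl2, 0.005% Tween 20; also added: 0.114 mM NADH and 0.1 mM resazurin, final amounts; schedule: 16 min enzyme reaction, ambient temperature; technique: fluorescence of resorufin, 544 nm excitation, 590 nm emission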
PMI act = phosphomannose isomerase (human) activation. P34949. purified human PMI, coupled resazurin fluorescence, 20 min; hits give high values; 1 = vehicle control, 0 substrate-free wells. activation factor at 20 µM. 0.005% of 190,000 active;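 active = activation factor of 2 or more at 20 µM, relative to plate controls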
An asterisk follows results filed as active.

SMILES | PMI act satM6P | FLuc inh counter | FLuc act counter | Diaphorase inh | Diaphorase act | PMI act
O=C(/C=C/Nc1ccc(Oc2ccccc2)cc1)c1ccco1 | 0.9 | 69.2* | 0.3 | 28.4 | 0.7 | 0.8
O=C(Nc1ccc(N2CCCC2)c(Cl)c1)c1ccco1 | 1.4 | 77.3* | 0.2 | 10.2 | 0.9 | 1.4
CCCCNC(=O)Cn1c(-c2ccc(OC)cc2)noc1=O | 0.9 | -9.0 | 1.1 | 17.7 | 0.8 | 1
COc1ccc(-c2cc(C(=O)O)nc3ccc4ccccc4c23)cc1OC | 1 | 65.1* | 0.3 | 1.4 | 1 | 1.2
CCN(CC)S(=O)(=O)c1ccc(C(=O)NCc2n[nH]c(=S)n2-c2ccc(Cl)c(Cl)c2)cc1 | 0.8 | -4.6 | 1 | 41.3 | 0.6 | 0.8
Cc1c(Nc2nc(-c3cccc([N+](=O)[O-])c3)cs2)c(=O)n(-c2ccccc2)n1C | 1 | 2.4 | 1 | 13.5 | 0.9 | 0.9
Cc1cccn2cc(-c3ccc(Cl)cc3)nc12 | 1 | 63.2* | 0.4 | 14.1 | 0.9 | 1
Cc1ccc2c(CSc3nncn3C)cc(=O)oc2c1C | 1.1 | -5.2 | 1.1 | 12.9 | 0.9 | 1.1
Cc1cc(NC(=O)c2cncc(Br)c2)n(-c2ccccn2)n1 | 1 | -3.6 | 1 | 8.7 | 0.9 | 0.9
CC1CN(c2nnc(NC(=O)c3ccccc3)s2)CC(C)O1 (configuration not stated) | 1 | -5.0 | 1.1 | 5.3 | 0.9 | 1
Cc1cccc(/C(N)=N/OC(=O)COc2ccccc2Cl)c1 | 1 | 5.5 | 0.9 | -1.3 | 1 | 1
CCn1nc(C)c(CN2CCCC(CO)(Cc3cccc(Cl)c3)C2)c1C (configuration not stated) | 1 | -1.7 | 1 | 6.1 | 0.9 | 1
COC(=O)c1ccc(N=Nc2ccccc2)cc1 | 0.9 | 59.6* | 0.4 | 16.1 | 0.8 | 0.9
COc1ccc(NC(=O)Cn2cnc3sc(C)c(S(=O)(=O)N4CCOCC4)c3c2=O)c(OC)c1 | 1 | -8.0 | 1.1 | 8.6 | 0.9 | 1
CCCc1ccc(-c2cc(C(=O)NCCc3ccc(S(N)(=O)=O)cc3)c3ccccc3n2)cc1 | 0.9 | 64.2* | 0.4 | 14.7 | 0.9 | 0.9
COc1ccc(S(=O)(=O)N(C)C)cc1NCC(=O)Nc1ccc(Br)cc1F | 1.1 | -6.4 | 1.1 | 0.0 | 1 | 1
COc1ccc(Cl)cc1C(=O)Nc1ccccc1N1CCN(C(=O)C(C)C)CC1 | 0.8 | -4.2 | 1 | 29.3 | 0.7 | 0.9
COc1cccc(CN2CCNC(=O)C2CC(=O)N(C)Cc2cnccn2)c1OC (configuration not stated) | 1 | -4.3 | 1 | 14.3 | 0.9 | 0.9
COc1cc(/C=N/Nc2nn3cnnc3c3ccccc23)ccc1O | 1.1 | 93.9* | 0.1 | 4.5 | 1 | 1
Cc1ccc(/C=N/c2sc3c(c2C#N)CCC3)s1 | 0.9 | 71.5* | 0.3 | 11.8 | 0.9 | 0.8
Cc1cccc(N2CSC3=C(C#N)C(c4ccc(C)o4)CC(=O)N3C2)c1 (configuration not stated) | 1 | 2.3 | 1 | 63.9* | 0.4 | 1.1
Cc1ccc(/C=N/NC(=O)CN(Cc2ccccc2)S(=O)(=O)c2ccc3c(c2)OCCO3)cc1 | 0.9 | -7.7 | 1.1 | 14.7 | 0.9 | 0.8
CC(C)(C)c1nc(NC(=O)Nc2ccccc2)sc1Br | 0.9 | 1.2 | 1 | 14.1 | 0.9 | 1
COc1ccc2nc(NC(=O)c3cnccn3)sc2c1 | 1 | 62.6* | 0.4 | 2.5 | 1 | 0.9
COc1ccccc1N1CCN(C2=Nc3cccc4cccc2c34)CC1 | 0.7 | 77.8* | 0.2 | 6.5 | 0.9 | 1
SMILES | PMI act satM6P | FLuc inh counter | FLuc act counter | Diaphorase inh | Diaphorase act | PMI act
Cc1cccc(/C(N)=N/OC(=O)c2ccc3c(c2)OCO3)c1 | 1 | 97.0* | 0 | 17.2 | 0.8 | 0.9
CCCCN(CC(=O)NCc1ccc(F)cc1)C(=O)c1ccco1 | 1 | 0.2 | 1 | -8.3 | 1.1 | 1
O=C(Nc1ccc(-c2cn3ccccc3n2)cc1)c1cccs1 | 1.1 | 73.1* | 0.3 | -25.9 | 1.3 | 1
O=C(/C=C/c1ccccc1)Nc1scc(-c2ccccc2)c1C(=O)O | 1 | 74.3* | 0.3 | 8.4 | 0.9 | 1.2
C(=N\Nc1nn2cnnc2c2ccccc12)/c1ccco1 | 1.5 | 11.9 | 0.9 | 8.5 | 0.9 | 1.4
CC(C)NC(=O)CSc1nncn1-c1ccccc1 | 1 | -1.7 | 1 | 7.4 | 0.9 | 1
CCOC(=O)N1CCN(Cc2ccc(O)c3ncccc23)CC1 | 0.4 | -4.5 | 1 | 72.0* | 0.3 | 0.4
CCOc1ccc(NC(=O)C(c2ccccn2)N(C(=O)CCl)c2ccc(OC)cc2)cc1 (configuration not stated) | 1.1 | 4.3 | 1 | 56.5* | 0.4 | 0.8
O=C(NNc1ccc(C2CCCCC2)cc1)C(O)(c1ccccc1)c1cccs1 (configuration not stated) | 2.1* | -1.7 | 1 | 14.0 | 0.9 | 1.2
COc1cc(/C=N/Nc2ccc(Cl)c(C(=O)O)c2)ccc1OC(=O)c1cccs1 | 2.4* | -1.1 | 1 | 28.1 | 0.7 | 1.6
Cc1ccc(S(=O)(=O)/N=C(\c2ccc(F)cc2)n2c(C)nc3ccccc32)cc1 | 1.1 | -2.2 | 1 | -11.7 | 1.1 | 1.1
CCn1cc(-c2cc(C(=O)O)c3ccccc3n2)cn1 | 1.2 | 82.6* | 0.2 | 2.4 | 1 | 1.2
Cc1c(C(=O)O)cnc2cc(-c3ccc(Cl)cc3)nn12 | 0.9 | 56.4* | 0.4 | 12.3 | 0.9 | 0.9
COc1ccc(C)cc1N(CC(=O)N1CCc2ccccc2C1)S(C)(=O)=O | 1 | 0.5 | 1 | 1.1 | 1 | 1
Cc1ccc(NC(=S)Nc2cccc3cnccc23)cc1C | 1.3 | 0.0 | 1 | 39.1 | 0.6 | 1
CCc1ccc(-c2cc(C(=O)Nn3cnnc3)c3ccccc3n2)cc1 | 1.2 | 98.0* | 0 | -0.1 | 1 | 1.1
COc1cccc(-c2nc3ccccc3s2)c1O | 0.8 | 86.6* | 0.1 | 14.0 | 0.9 | 0.9
O=C(NN1CCOCC1)c1cc(-c2ccc(Br)s2)nc2ccccc12 | 1 | -5.1 | 1.1 | 2.4 | 1 | 1.1
Cc1ccc(NC(=O)/C=C/c2ccco2)nc1 | 1 | 61.9* | 0.4 | 16.9 | 0.8 | 0.9
CCCCN(C(=O)NC(=O)Nc1nc2ccc(OC)cc2s1)S(C)(=O)=O | 1 | 50.3* | 0.5 | -1.6 | 1 | 0.9
Cc1ccccc1C(=O)O/N=C(\N)c1cccc([N+](=O)[O-])c1 | 0.9 | 90.7* | 0.1 | 3.5 | 1 | 0.9
Nc1ccc(C(=O)Nc2ccccc2C(=O)O)cc1 | 1.1 | 53.8* | 0.5 | 5.9 | 0.9 | 1
O=C(Nc1ccc2c(c1)CCC2)c1ccccc1F | 1 | 61.9* | 0.4 | 1.6 | 1 | 1
CCN(CC)c1ccc(-c2nc3cnccn3c2NC2CCCC2)cc1 | 0.8 | 6.0 | 0.9 | 17.9 | 0.8 | 0.9
